Screens from PubChem.
Compounds with a hit are over-represented: about 2.3% of the library has one in this group of screens.
ABCB1 inh: inhibitors of human ABCB1 transporter, ABCG2 counter-screen; hit rate 0.067% among 190,000; AID 1326; P08183; CCRF-Adr cells, JC-1 efflux, flow cytometry; inhibition, % at 6.6 µM; in the data active means inhibition above about 40%;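 further: 0% = vehicle and 100% = reference inhibitor; higher value means more JC-1 retained so stronger ABCB1 efflux block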
ABCG2 block: human ABCG2 inhibition, ABCB1 as counter-screen; Q9UNQ0; IgMXP3 cells, JC-1 efflux, flow cytometry; inhibition, % at 6.6 µM; hit rate 0.1% among 190,000; AID 1325;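 active means inhibition above 80%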;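 further: 0% = DMSO and 100% = nicardipine control wells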
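System: two drug-resistant human cell lines, ABCG2 and ABCB1; controls: nicardipine high and DMSO low controls; times: 10 min exposure at 25 °C with rotation, no wash; detection: flow cytometry of retained JC-1 fluorescence; read-out basis: percent efflux inhibition, scaled nicardipine 100% to DMSO 0%; doses: one concentration, 6.6 µM final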
Arbovirus inh: arbovirus infection inhibition; arbovirus infection cell-based antiviral screen; inhibition, % at 10 µM; hit rate 0.37% among 200,000; AID 1251; in the data active means inhibition above about 30%
RAM inhibit: inhibitors of the yeast RAM network | S. cerevisiae dse1pr::URA3 reporter, 5-FOA growth OD615, 2 d; analog-sensitive cbk1-as2 kinase mutant strain | inhibition, % at 50 µM | hit rate 1.8% among 190,000 | AID 868;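 active means inhibition above a set limit, 3 SD over mean compound inhibition, cut at about 8.4% in these data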;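 further: 0% = DMSO-only wells with no growth and 100% = 10 µM 1-NA-PP1 full growth; inhibition rescues growth on 5-FOA so higher OD means more RAM inhibition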
* = called active by the depositor.

SMILES	ABCB1 inh	ABCG2 block	Arbovirus inh	RAM inhibit
Cc1ccc2cc(CCNS(=O)(=O)c3ccc(F)cc3)c(=O)[nH]c2c1C	1	3	5	8.5*
COc1ccc(Cc2nnc(NC(=O)CSc3ccc(C)cc3)s2)cc1OC	0	1	7	2
COc1cccc(CNC(=O)Cn2cc3c(n2)CCCCC3)c1	0	1	-4	0
CCOc1ccccc1OCCOc1ccccc1OC(C)C	0	4	3	18*
CC1=C(C#N)CCC(=O)N1Cc1c(F)cccc1Cl	0	0	-5	0
O=C(CSc1nnc(-c2ccco2)c(-c2ccco2)n1)c1ccccc1	-5	-12	-8	10*
C=C(C)COc1ccc(-c2[nH]ncc2-c2ccccc2)c(O)c1	1	4	-42	-1
O=C(CCCCCN1C(=O)c2ccccc2C1=O)Oc1ccc2c3c(c(=O)oc2c1)CCC3	1	5	2	11*
COc1cc(Nc2ccc(C(=O)O)cc2[N+](=O)[O-])cc(OC)c1	1	36	1	10*
C/C(=N\NC(=O)c1nn(C)c(C)c1Br)c1ccc(NC(=O)c2ccc(C)s2)cc1	0	-1	-9	9.2*
Cc1cc2ccc(C)c(C)c2nc1SCC(=O)c1cccs1	-3	0	-14	8.6*
Cc1nc(CS(=O)c2ccc(Cl)cc2)cc(NCc2ccc(Cl)cc2Cl)n1 (stereo not drawn)	3	12	85*	0
O=C(NCc1ccc(Cl)s1)c1cc(COc2c(F)cccc2F)on1	-1	-1	-6	9.1*
COc1cc(NC(=O)Cn2c(=O)n(CC3CCCO3)c(=O)c3ccccc32)cc(OC)c1 (stereo not drawn)	1	3	8	10*
CC(=O)Nc1c(O)nc(SCc2ccccc2C#N)[nH]c1=O	0	2	7	0
COc1ccc(C2=NN(C(=O)CSc3nc4ccccc4s3)C(c3ccc(F)cc3)C2)cc1 (stereo not drawn)	0	1	8	3
COc1ccc(S(=O)(=O)NCCSCc2ccccc2C)cc1Br	-5	-7	-12	9.9*
O=C(OCc1cc(-c2ccccc2)no1)c1ccc2ccccc2n1	0	23	-2	3
OCC1(CCCc2ccccc2)CCN(C2CCSCC2)CC1	0	1	-6	-1
Cn1c(=O)c2c(nc(SCc3nn[nH]n3)n2Cc2ccccc2F)n(C)c1=O	4	-11	-1	10*
Cc1cc(=O)oc2cc(OCCSc3nnc(-c4ccccc4)o3)ccc12	1	10	1	11*
CCC1Oc2ccccc2N(Cc2ccccc2C)C1=O (stereo not drawn)	0	1	-9	2
COc1ccccc1Oc1nc2c(c(=O)n(Cc3ccccc3F)c(=O)n2C)n1C	0	-2	-15	10*
CNCc1ccccc1OCc1ccc(F)cc1	0	-1	-1	1
CCCN(CCC)CCCNC(=O)CC1Nc2ccccc2NC1=O (stereo not drawn)	0	0	6	-1
SMILES	ABCB1 inh	ABCG2 block	Arbovirus inh	RAM inhibit
COc1cc2c(cc1OC)C(c1cccc([N+](=O)[O-])c1)N(C(=O)c1ccc(F)cc1)CC2 (stereo not drawn)	3	4	-1	6
C[C@@H](C(=O)NCc1ccc(S(C)(=O)=O)cc1)[C@H]1C[C@]1(C)[C@H](NC(=O)OCc1ccccc1)c1ccccc1	0	0	-9	9.2*
COc1ccc(/C=N/NC(=O)CC(=O)NCc2cccnc2)c(OC)c1	0	-3	-3	0
CC(C)C(=O)Nc1nnc(SCC(=O)N2c3ccccc3CC2C)s1 (stereo not drawn)	0	3	39*	0
C/C(=N\NC(=S)NCc1ccccc1)c1ccc(Br)cc1	0	18	-1	9.9*
CCOC(=O)/C(=N\Nc1ccc(OC)cc1)c1csc(Nc2ccccc2)n1	0	46	-5	11*
Cc1ccc(OCc2nnc(SCC(=O)c3ccccc3)n2-c2ccccc2)cc1	0	4	9	9.4*
Cc1ccc2nc3sc(C(=O)Nc4c(C)[nH]c(=O)[nH]c4=O)c(N)c3cc2c1	-2	-15	-5	8
COc1cc(-c2nnc(SCC(=O)c3ccc(C)cc3)o2)cc(OC)c1OC	1	2	3	1
CC(C)Nc1nc(Oc2ccc(Cl)cc2)cc(C(F)(F)F)n1	0	2	7	4
CSc1nnc(-c2sccc2-n2cccc2)o1	0	5	-5	1
